From ChEMBL document CHEMBL3611968, “Reengineered tricyclic anti-cancer agents” (Bioorg Med Chem, 2015)
Activity calls are given as the source filed them. No cut-off for these calls is given here.

Key:
[1] = molecular target: T1, D(4) dopamine receptor (Homo sapiens) (UniProt P21917); experiment: Binding affinity to dopamine D4 receptor (unknown origin) at 0.1 mM by radioligand displacement assay relative to control
T1 sequence (whole entry): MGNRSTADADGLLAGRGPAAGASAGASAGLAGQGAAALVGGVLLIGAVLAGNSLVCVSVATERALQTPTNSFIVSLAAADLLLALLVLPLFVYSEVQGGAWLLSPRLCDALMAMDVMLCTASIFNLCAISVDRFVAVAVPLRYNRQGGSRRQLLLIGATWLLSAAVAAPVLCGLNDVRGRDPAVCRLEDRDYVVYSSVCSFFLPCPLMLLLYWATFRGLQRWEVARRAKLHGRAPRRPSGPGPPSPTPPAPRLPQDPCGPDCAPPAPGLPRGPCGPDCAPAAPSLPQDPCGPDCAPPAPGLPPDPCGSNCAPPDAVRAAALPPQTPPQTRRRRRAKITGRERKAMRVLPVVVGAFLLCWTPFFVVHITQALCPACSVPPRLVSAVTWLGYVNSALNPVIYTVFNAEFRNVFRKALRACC

[2] = molecular target: D(1B) dopamine receptor (Homo sapiens) (UniProt P21918); experiment: Binding affinity to dopamine D5 receptor (unknown origin) at 0.1 mM by radioligand displacement assay relative to control
[3] = molecular target: D(2) dopamine receptor (Homo sapiens) (UniProt P14416); experiment: Binding affinity to dopamine D2 receptor (unknown origin) at 0.1 mM by radioligand displacement assay relative to control
[4] = molecular target: D(1A) dopamine receptor (Homo sapiens) (UniProt P21728); experiment: Binding affinity to dopamine D1 receptor (unknown origin) at 0.1 mM by radioligand displacement assay relative to control
NCI-H1650 [5] = experiment: Cytotoxicity against human NCI-H1650 cells assessed as growth inhibition after 48 hrs by MTT assay; type: functional
Outline: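 H1650 cells were exposed to drug for 48 h at five concentrations bracketing 1–40 μM in 10 μM steps, with MTT read-out. GI50 is given only where the data form a sigmoidal dose response.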

[6] = molecular target: D(3) dopamine receptor (Homo sapiens) (UniProt P35462); experiment: Binding affinity to dopamine D3 receptor (unknown origin) at 0.1 mM by radioligand displacement assay relative to control
[7] = molecular target: RAC-alpha serine/threonine-protein kinase (Homo sapiens) (UniProt P31749); experiment: Inhibition of AKT phosphorylation in human NCI-H1650 cells at 20 to 40 uM after 12 hrs by Western blot analysis; type: cell-based
NCI-H1650 [8] = experiment: Inhibition of ERK phosphorylation in human NCI-H1650 cells at 20 to 40 uM after 12 hrs by Western blot analysis; type: cell-based
[9] = Tmax in mouse at 100 mg/kg, ip administered through DMA/solutol/water; type: ADME, organism-based; settings: in vivo
[10] = Bioavailability in mouse at 100 mg/kg, ip administered through DMA/solutol/water; type: ADME, organism-based; settings: in vivo
[11] = Oral bioavailability in mouse at 25 mg/kg; type: ADME, organism-based; settings: in vivo
[12] = AUClast in mouse at 25 mg/kg, ip; type: ADME, organism-based; settings: in vivo
[13] = AUCinfinity in mouse at 25 mg/kg, po; type: ADME, organism-based; set-up: dose 25 mg/kg, route oral, time infinity; settings: in vivo
[14] = Tmax in mouse at 25 mg/kg, po; type: ADME, organism-based; settings: in vivo
[15] = Cmax in mouse at 25 mg/kg, ip; type: ADME, organism-based; set-up: dose 25 mg/kg, route intraperitoneal; settings: in vivo
[16] = AUClast in mouse at 100 mg/kg, ip administered through DMA/solutol/water; type: ADME, organism-based; settings: in vivo
[17] = AUCinfinity in mouse at 100 mg/kg, ip administered through DMA/solutol/water; type: ADME, organism-based; set-up: dose 100 mg/kg, route intraperitoneal, time infinity; settings: in vivo
[18] = Half life in mouse at 1 mg/kg, iv; type: ADME, organism-based; settings: in vivo
[19] = AUClast in mouse at 25 mg/kg, po; type: ADME, organism-based; settings: in vivo
[20] = AUCinfinity in mouse at 25 mg/kg, ip; type: ADME, organism-based; set-up: dose 25 mg/kg, time infinity, route intraperitoneal; settings: in vivo
[21] = Cmax in mouse at 100 mg/kg, po; type: ADME, organism-based; set-up: dose 100 mg/kg, route oral; settings: in vivo
[22] = Clearance in mouse at 1 mg/kg, iv; type: ADME, organism-based; settings: in vivo
[23] = AUClast in mouse at 100 mg/kg, po; type: ADME, organism-based; settings: in vivo
[24] = Tmax in mouse at 100 mg/kg, po; type: ADME, organism-based; settings: in vivo
[25] = AUClast in mouse at 1 mg/kg, iv; type: ADME, organism-based; settings: in vivo
[26] = Cmax in mouse at 25 mg/kg, po; type: ADME, organism-based; set-up: dose 25 mg/kg, route oral; settings: in vivo
[27] = Oral bioavailability in mouse at 100 mg/kg; type: ADME, organism-based; settings: in vivo
[28] = AUCinfinity in mouse at 1 mg/kg, iv; type: ADME, organism-based; set-up: dose 1 mg/kg, time infinity, route intravenous; settings: in vivo
[29] = Tmax in mouse at 25 mg/kg, ip; type: ADME, organism-based; settings: in vivo
[30] = Volume of distribution at steady state in mouse at 1 mg/kg, iv; type: ADME, organism-based; settings: in vivo, read-out: Vdss
[31] = Cmax in mouse at 100 mg/kg, ip administered through DMA/solutol/water; type: ADME, organism-based; set-up: dose 100 mg/kg, route intraperitoneal; settings: in vivo
[32] = Bioavailability in mouse at 25 mg/kg, ip; type: ADME, organism-based; settings: in vivo

Chain of D(3) dopamine receptor (Homo sapiens) (P35462 whole entry): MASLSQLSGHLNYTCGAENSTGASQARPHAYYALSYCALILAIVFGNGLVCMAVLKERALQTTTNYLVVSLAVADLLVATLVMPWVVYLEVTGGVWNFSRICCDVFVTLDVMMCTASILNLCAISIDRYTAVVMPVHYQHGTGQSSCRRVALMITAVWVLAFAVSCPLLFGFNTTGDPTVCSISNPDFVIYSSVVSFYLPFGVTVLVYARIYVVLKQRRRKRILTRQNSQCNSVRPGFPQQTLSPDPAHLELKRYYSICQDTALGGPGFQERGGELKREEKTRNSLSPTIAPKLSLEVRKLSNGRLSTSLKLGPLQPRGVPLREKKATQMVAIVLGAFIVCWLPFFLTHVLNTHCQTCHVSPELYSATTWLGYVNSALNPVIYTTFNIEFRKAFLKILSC
Chain of D(1A) dopamine receptor (Homo sapiens) (P21728 whole entry): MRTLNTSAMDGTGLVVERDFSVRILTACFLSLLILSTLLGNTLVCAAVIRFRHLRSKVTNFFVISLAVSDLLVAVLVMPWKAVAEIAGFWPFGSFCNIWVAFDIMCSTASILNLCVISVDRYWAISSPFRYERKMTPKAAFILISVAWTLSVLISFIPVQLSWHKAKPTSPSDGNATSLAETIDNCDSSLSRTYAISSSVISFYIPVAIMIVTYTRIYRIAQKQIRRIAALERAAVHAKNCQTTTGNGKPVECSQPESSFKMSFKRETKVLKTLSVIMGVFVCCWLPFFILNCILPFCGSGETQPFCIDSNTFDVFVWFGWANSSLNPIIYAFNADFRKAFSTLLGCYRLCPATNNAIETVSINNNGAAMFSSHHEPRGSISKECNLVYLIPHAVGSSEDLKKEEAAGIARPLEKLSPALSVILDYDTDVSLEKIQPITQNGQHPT
Chain of D(1B) dopamine receptor (Homo sapiens) (P21918 whole entry): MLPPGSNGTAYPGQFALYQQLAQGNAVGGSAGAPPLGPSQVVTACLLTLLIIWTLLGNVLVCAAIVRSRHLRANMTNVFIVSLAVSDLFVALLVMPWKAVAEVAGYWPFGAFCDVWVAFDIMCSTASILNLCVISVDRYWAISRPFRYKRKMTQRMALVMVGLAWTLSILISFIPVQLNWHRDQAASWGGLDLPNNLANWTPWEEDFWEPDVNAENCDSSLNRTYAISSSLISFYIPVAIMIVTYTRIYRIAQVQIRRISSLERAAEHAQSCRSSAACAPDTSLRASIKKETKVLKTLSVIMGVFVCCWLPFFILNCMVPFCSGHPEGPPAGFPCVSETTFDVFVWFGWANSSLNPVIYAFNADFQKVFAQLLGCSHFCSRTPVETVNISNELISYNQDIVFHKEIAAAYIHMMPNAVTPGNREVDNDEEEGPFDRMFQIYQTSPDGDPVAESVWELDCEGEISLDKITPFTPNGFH
Chain of D(2) dopamine receptor (Homo sapiens) (P14416 whole entry): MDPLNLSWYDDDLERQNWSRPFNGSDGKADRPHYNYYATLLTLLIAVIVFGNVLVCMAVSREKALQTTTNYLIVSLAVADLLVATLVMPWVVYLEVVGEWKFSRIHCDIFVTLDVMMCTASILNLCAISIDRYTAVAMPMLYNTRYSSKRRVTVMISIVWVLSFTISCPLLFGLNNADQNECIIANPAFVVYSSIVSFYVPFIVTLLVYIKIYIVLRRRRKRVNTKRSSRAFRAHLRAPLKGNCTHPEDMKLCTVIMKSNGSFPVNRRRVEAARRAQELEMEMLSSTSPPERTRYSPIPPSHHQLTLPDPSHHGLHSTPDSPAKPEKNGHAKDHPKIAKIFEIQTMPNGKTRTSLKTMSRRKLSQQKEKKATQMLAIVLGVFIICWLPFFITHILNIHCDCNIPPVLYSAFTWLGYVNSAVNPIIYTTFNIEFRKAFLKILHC
Chain of RAC-alpha serine/threonine-protein kinase (Homo sapiens) (P31749 whole entry): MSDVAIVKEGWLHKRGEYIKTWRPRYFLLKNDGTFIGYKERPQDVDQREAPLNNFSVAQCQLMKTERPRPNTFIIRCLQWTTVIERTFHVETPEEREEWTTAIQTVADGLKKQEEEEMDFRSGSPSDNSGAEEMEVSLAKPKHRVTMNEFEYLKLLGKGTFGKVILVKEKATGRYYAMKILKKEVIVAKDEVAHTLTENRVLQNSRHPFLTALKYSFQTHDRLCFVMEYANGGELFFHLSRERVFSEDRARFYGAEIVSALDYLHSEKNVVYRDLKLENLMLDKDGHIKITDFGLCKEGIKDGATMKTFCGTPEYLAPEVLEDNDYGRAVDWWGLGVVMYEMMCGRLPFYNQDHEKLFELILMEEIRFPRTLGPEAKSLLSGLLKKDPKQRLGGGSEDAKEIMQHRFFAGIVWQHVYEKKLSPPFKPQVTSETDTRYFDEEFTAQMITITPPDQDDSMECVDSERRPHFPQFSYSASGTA

COC(=O)NCCCN1c2ccccc2CCc2ccc(Cl)cc21
inhibition [1]: < 5%
inhibition [2]: < 10%
inhibition [3]: < 5%
inhibition [4]: < 5%
GI50 (NCI-H1650 [5]; NCI-H1650, 48 h): > 40 µM
inhibition [6]: < 5%

O=S(=O)(NCCN1c2ccccc2Sc2ccc(Cl)cc21)c1ccc(Cl)cc1
inhibition [7]: Active
GI50 (NCI-H1650 [5]; NCI-H1650, 48 h): 20 µM
inhibition (NCI-H1650 [8]): Active

Cc1ccc(S(=O)(=O)NCCCN2c3ccccc3CCc3ccc(Cl)cc32)cc1
inhibition [1]: < 5%
inhibition [2]: < 10%
inhibition [3]: < 5%
inhibition [4]: < 5%
GI50 (NCI-H1650 [5]; NCI-H1650, 48 h): > 40 µM
inhibition [6]: < 5%

O=S(=O)(NCCCN1c2ccccc2CCc2ccc(Cl)cc21)c1ccc(C(F)(F)F)cc1
GI50 (NCI-H1650 [5]; NCI-H1650, 48 h): 12.6 µM

CS(=O)(=O)c1ccc(S(=O)(=O)NCCCN2c3ccccc3CCc3ccc(Cl)cc32)cc1
GI50 (NCI-H1650 [5]; NCI-H1650, 48 h): 15.1 µM

O=S(=O)(c1ccc(Cl)cc1)N1CCCCC1CCN1c2ccccc2Sc2ccc(Cl)cc21 (stereo unspecified)
GI50 (NCI-H1650 [5]): inactive

O=S(=O)(NCCCN1c2ccccc2CCc2ccc(Cl)cc21)c1ccc(Cl)cc1F
GI50 (NCI-H1650 [5]; NCI-H1650, 48 h): 20.8 µM

Cn1c(=O)oc2cc(S(=O)(=O)NCCCN3c4ccccc4CCc4ccccc43)ccc21
GI50 (NCI-H1650 [5]; NCI-H1650, 48 h): > 40 µM

O=S(=O)(NCCCN1c2ccccc2CCc2ccc(Cl)cc21)c1ccc2ccccc2c1
GI50 (NCI-H1650 [5]; NCI-H1650, 48 h): > 40 µM

O=S(=O)(NCCCN1c2ccccc2CCc2ccccc21)c1ccc(N2CCOCC2)cn1
GI50 (NCI-H1650 [5]; NCI-H1650, 48 h): > 40 µM

O=S(=O)(NC[C@H](O)CN1c2ccccc2CCc2ccccc21)c1ccc(OC(F)(F)F)cc1
Tmax [9]: 1 h
bioavailability [10]: 94%
bioavailability [11]: 36%
AUC(0-t) [12]: 5700 ng·h/mL
AUC(0-inf) [13]: 3460 ng·h/mL
Tmax [14]: 1 h
Cmax [15]: 2240 ng/mL
GI50 (NCI-H1650 [5]; NCI-H1650, 48 h): 15 µM
AUC(0-t) [16]: 34700 ng·h/mL
AUC(0-inf) [17]: 34700 ng·h/mL
half-life [18]: 0.81 h
AUC(0-t) [19]: 3300 ng·h/mL
AUC(0-inf) [20]: 5790 ng·h/mL
Cmax [21]: 4880 ng/mL
clearance [22]: 44 mL/min/kg
AUC(0-t) [23]: 18500 ng·h/mL
Tmax [24]: 2 h
AUC(0-t) [25]: 370 ng·h/mL
Cmax [26]: 1310 ng/mL
bioavailability [27]: 50%
AUC(0-inf) [28]: 376 ng·h/mL
Tmax [29]: 1 h
Vd [30]: 1.61 L/kg
Cmax [31]: 6490 ng/mL
bioavailability [32]: 62%

O=S(=O)(NCCCN1c2ccccc2Sc2ccc(Cl)cc21)c1cc(F)cc(F)c1
GI50 (NCI-H1650 [5]; NCI-H1650, 48 h): 18 µM

CN(C)C(=O)NCCCN1c2ccccc2CCc2ccc(Cl)cc21
GI50 (NCI-H1650 [5]; NCI-H1650, 48 h): > 40 µM

O=S(=O)(NCCCN1c2ccccc2CCc2ccccc21)c1cnc(Cl)c(Br)c1
GI50 (NCI-H1650 [5]; NCI-H1650, 48 h): > 40 µM

O=S(=O)(N[C@H]1CC[C@@H](N2c3ccccc3CCc3ccccc32)CC1)c1ccc(Cl)cc1
GI50 (NCI-H1650 [5]; NCI-H1650, 48 h): 10 µM

O=S(=O)(NCCCN(c1ccccc1)c1cccc(Cl)c1)c1ccc(Cl)cc1
GI50 (NCI-H1650 [5]): inactive

O=S(=O)(NCCCN1c2ccccc2CCc2cncnc21)c1ccc(Cl)cc1
GI50 (NCI-H1650 [5]): inactive

O=S(=O)(NC1CCOC2(C1)c1ccccc1CCc1ccccc12)c1ccc(OC(F)(F)F)cc1 (stereo unspecified)
GI50 (NCI-H1650 [5]; NCI-H1650, 48 h): > 40 µM

O=C(NCCCN1c2ccccc2CCc2ccc(Cl)cc21)c1ccccc1
GI50 (NCI-H1650 [5]): inactive

O=S(=O)(NCCCN1c2ccccc2CCc2ccc(Cl)cc21)C1CCCCC1
GI50 (NCI-H1650 [5]): inactive

O=S(=O)(NCCN1c2ccccc2CCc2ccc(Cl)cc21)c1ccc(OC(F)(F)F)cc1
GI50 (NCI-H1650 [5]; NCI-H1650, 48 h): 22 µM

O=S(=O)(NCCCCN1c2ccccc2CCc2ccc(Cl)cc21)c1ccc(OC(F)(F)F)cc1
GI50 (NCI-H1650 [5]): inactive

COc1ccc(S(=O)(=O)NCCCN2c3ccccc3CCc3ccc(Cl)cc32)cc1
GI50 (NCI-H1650 [5]; NCI-H1650, 48 h): 24.4 µM

CC(CNS(=O)(=O)c1ccc(OC(F)(F)F)cc1)CN1c2ccccc2CCc2ccccc21 (stereo unspecified)
GI50 (NCI-H1650 [5]; NCI-H1650, 48 h): 20 µM

O=S(=O)(NC1CCC2(OC1)c1ccccc1CCc1ccccc12)c1ccc(OC(F)(F)F)cc1 (stereo unspecified)
GI50 (NCI-H1650 [5]; NCI-H1650, 48 h): 13 µM

CN(CCCN1c2ccccc2CCc2ccc(Cl)cc21)S(=O)(=O)c1ccc(C(F)(F)F)cc1
GI50 (NCI-H1650 [5]): inactive

O=S(=O)(N[C@H]1CCC[C@@H](N2c3ccccc3CCc3ccccc32)C1)c1ccc(OC(F)(F)F)cc1
GI50 (NCI-H1650 [5]; NCI-H1650, 48 h): 25 µM

O=S(=O)(NCCCN1c2ccccc2CCc2ccccc21)C(F)(F)F
GI50 (NCI-H1650 [5]): inactive

CC(CN1c2ccccc2Sc2ccccc21)N(C)C (stereo unspecified) [PROMETHAZINE]
GI50 (NCI-H1650 [5]; NCI-H1650, 48 h): > 40 µM

Cc1ccc(S(=O)(=O)NCCN2c3ccccc3Sc3ccc(Cl)cc32)cc1
GI50 (NCI-H1650 [5]; NCI-H1650, 48 h): 24.4 µM

Cc1nn(C)c(C)c1S(=O)(=O)NCCCN1c2ccccc2CCc2ccccc21
GI50 (NCI-H1650 [5]; NCI-H1650, 48 h): > 40 µM

NCCCN1c2ccccc2CCc2ccc(Cl)cc21
GI50 (NCI-H1650 [5]; NCI-H1650, 48 h): 10 µM

Cn1ccc2c(S(=O)(=O)NCCCN3c4ccccc4CCc4ccccc43)cccc21
GI50 (NCI-H1650 [5]; NCI-H1650, 48 h): > 40 µM

O=S(=O)(NCC/C=C1/c2ccccc2Sc2ccc(Cl)cc21)c1ccc(Cl)cc1
GI50 (NCI-H1650 [5]; NCI-H1650, 48 h): > 40 µM

O=S(=O)(NCCCN1c2ccccc2CCc2ccccc21)c1ccc(-n2cccn2)cc1
GI50 (NCI-H1650 [5]; NCI-H1650, 48 h): > 40 µM

O=S(=O)(NC1CCC2(OC1)c1ccccc1CCc1ccccc12)c1ccccc1 (stereo unspecified)
GI50 (NCI-H1650 [5]; NCI-H1650, 48 h): 22 µM

COc1ccc(OC(=O)NCCCN2c3ccccc3Sc3ccc(Cl)cc32)cc1
GI50 (NCI-H1650 [5]): inactive

CN(C)CCC=C1c2ccccc2CCc2ccccc21 [AMITRIPTYLINE]
GI50 (NCI-H1650 [5]; NCI-H1650, 48 h): > 40 µM

O=S(=O)(NCCCN1c2ccccc2OCc2cccnc21)c1ccc(OC(F)(F)F)cc1
GI50 (NCI-H1650 [5]; NCI-H1650, 48 h): 19.1 µM

O=S(=O)(CCCN1c2ccccc2CCc2ccc(Cl)cc21)c1ccc(OC(F)(F)F)cc1
GI50 (NCI-H1650 [5]): inactive
